Measurements reported in ChEMBL document CHEMBL1153408, “Molecular modeling studies and in vitro bioactivity evaluation of a set of novel 5-nitro-heterocyclic derivatives as anti-T. cruzi agents” (2009).

Experiments:
Format in all cases: functional
Trypanosoma cruzi [1] = experiment: Antitrypanosomal activity against Trypanosoma cruzi Y epimastigotes assessed as parasite growth at 20 ug/ml after 24 hrs
Outline: (§1)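 Y strain epimastigotes grown in LIT medium (pH 7.2, 10% FBS, 2% hemoglobin). Compounds dissolved in DMSO and diluted into LIT. Parasites added at an initial 10^6/mL and incubated at 28 °C for 24 h. Cells counted in a Neubauer chamber at 0 h and 24 h, in triplicate. Growth % = (L24 − L0) × 100/L0.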

Trypanosoma cruzi [2] = experiment: Antitrypanosomal activity against Trypanosoma cruzi Y epimastigotes assessed as parasite growth at 10 ug/ml after 24 hrs; outline: as §1
Trypanosoma cruzi [3] = experiment: Antitrypanosomal activity against Trypanosoma cruzi Y epimastigotes assessed as parasite growth at 1 ug/ml after 24 hrs; outline: as §1

Compound	Parasite growth over 24 h (Trypanosoma cruzi [1]) [%]	Activity (Trypanosoma cruzi [2]) [%]	Parasite growth (Trypanosoma cruzi [3]) [%]
O=C(N/N=C/c1ccc([N+](=O)[O-])o1)c1ccccc1	0	0	0
N#Cc1ccc(C(=O)N/N=C/c2ccc([N+](=O)[O-])s2)cc1		0	
COc1ccc(C(=O)N/N=C/c2ccc([N+](=O)[O-])s2)cc1	0	0	100
O=C(N/N=C/c1ccc([N+](=O)[O-])s1)c1ccccc1	0	57.3	13
CN(C)c1ccc(C(=O)N/N=C/c2ccc([N+](=O)[O-])s2)cc1	0	43.6	10
O=C(N/N=C/c1ccc([N+](=O)[O-])o1)c1ccc(Cl)cc1	0	0	0
O=C(N/N=C/c1ccc([N+](=O)[O-])s1)c1ccc(Cl)cc1	0	0	4
NS(=O)(=O)c1ccc(C(=O)N/N=C/c2ccc([N+](=O)[O-])s2)cc1	19	18.2	16
O=C(N/N=C/c1ccc([N+](=O)[O-])s1)c1ccc(O)cc1		56.6	
O=C(Cn1ccnc1[N+](=O)[O-])NCc1ccccc1 [BENZNIDAZOLE]	3	30	
O=C(N/N=C/c1ccc([N+](=O)[O-])s1)c1ccc(C(F)(F)F)cc1	0	0	28.4
